In ChEMBL document CHEMBL1129672, “Ionophore properties of monensin derivatives studied on human erythrocytes by 23Na NMR and K+ and H+ potentiometry: relationship with antimicrobial and antimalarial activities” (J Med Chem, 1996):
Values after ≈ are worked out from the molar mass of the structure shown.

Legend:
Bacillus cereus = assay: Minimum Inhibitory concentration against Bacillus cereus ATCC 14579; type: functional
Summary of the method: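 Broth dilution in Mueller-Hinton broth pH 7.4, 24 h incubation at 27 °C. Ionophores diluted in DMSO across 18 tubes, 100 ug/mL down to 1.56 ng/mL.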

Plasmodium falciparum = assay: In vitro inhibitory activity against Plasmodium falciparum; type: functional, organism-based
Summary of the method: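 Nigerian strain kept in human erythrocytes, 7% hematocrit, RPMI 1640 + 25 mM Hepes pH 7.4 + 10% AB+ serum, 37 °C, candle jar. Drugs from DMSO stocks (final solvent ≤0.25%), 1–2% hematocrit, 0.3–0.8% parasitemia, 48 h, then [3H]hypoxanthine 12–18 h. Filter-bound counts as % of drug-free control; IC50 from log dose plot, ≥2 experiments in triplicate.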

SMILES	MIC (Bacillus cereus)	IC50 (Plasmodium falciparum)
C[C@@H]1C[C@H](C)[C@@H](C)O[C@@]1(O)COC(=O)c1cccs1	0.02 µg/mL (≈ 0.0703 µM)	0.0027 µg/mL (≈ 0.00949 µM)
C[C@@H]1C[C@H](C)[C@@H](C)O[C@@]1(O)CO	1.56 µg/mL (≈ 8.95 µM)	0.00165 µg/mL (≈ 0.00947 µM)
C[C@@H]1C[C@H](C)[C@@H](C)OC1O (stereo partly specified)	0.39 µg/mL (≈ 2.7 µM)	0.0119 µg/mL (≈ 0.0827 µM)

Other lines, results leading:

MIC (Bacillus cereus)	IC50 (Plasmodium falciparum)	SMILES
> 50 µg/mL	5.25 µg/mL (≈ 29.8 µM)	C[C@H](C[C@H](C)[C@@H](C)O)[C@H](O)CO
1.56 µg/mL (≈ 7.79 µM)	0.00075 µg/mL (≈ 0.00375 µM)	C[C@@H]1C[C@H](C)[C@@H](C)O[C@@]12COC(=O)O2
0.05 µg/mL (≈ 0.153 µM)	0.00125 µg/mL (≈ 0.00381 µM)	C[C@@H]1C[C@H](C)[C@@H](C)O[C@@]1(O)COC(=O)Nc1ccc(Cl)cc1
6.25 µg/mL (≈ 23.8 µM)	0.75 µg/mL (≈ 2.86 µM)	C[C@@H]1C[C@H](C)[C@@H](C)O[C@@]12COC(c1ccccc1)O2 (stereo partly specified)
0.78 µg/mL (≈ 2.37 µM)	0.00125 µg/mL (≈ 0.00381 µM)	Cc1ccc(S(=O)(=O)OC[C@]2(O)O[C@H](C)[C@@H](C)C[C@H]2C)cc1
